One experiment deals with T1, purified hMGL (Homo sapiens, UniProt Q99685).
T1 sequence (Q99685 1-303): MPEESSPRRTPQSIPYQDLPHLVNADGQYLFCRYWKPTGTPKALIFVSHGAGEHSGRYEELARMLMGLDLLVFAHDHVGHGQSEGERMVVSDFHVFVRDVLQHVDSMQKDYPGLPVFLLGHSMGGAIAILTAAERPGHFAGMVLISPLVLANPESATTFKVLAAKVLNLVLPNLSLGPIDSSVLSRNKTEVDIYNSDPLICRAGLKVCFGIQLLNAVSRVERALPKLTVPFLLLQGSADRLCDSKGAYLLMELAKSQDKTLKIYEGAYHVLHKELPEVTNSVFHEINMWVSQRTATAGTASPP
The experiment is described as follows: Inhibition of purified hMGL at fixed inhibitor:hMGL molar ratios. The experiment is classed as biochemical. Conditions: for hMGL Inhibition (%) 10 min: 50 μM AHMMCE, 1 hr preincubation.

Experiment [1] addresses T2, hMGL (recombinant hexa-histidine-tagged human MGL) (Homo sapiens, UniProt Q99685).
T2 sequence (Q99685 1-303): T1 sequence (Q99685 1-303)
Nature of the experiment: Fluorescence-based AHMMCE hydrolysis assay, E. coli lysate containing hMGL. The format is biochemical. The note with it: for hMGL inhibition potency (in words): E. coli lysate containing hMGL, 3-hr incubation, AHMMCE. In short, it runs like this:
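Test compound was preincubated 15 min at room temperature with E. coli lysate containing hMGL (175 ng total protein) in 50 mM Tris-HCl pH 7.4 with 8% DMSO. AHMMCE was then added (20 μM final) and fluorescence (360/460 nm) read every 15 min for 3 hr. HMC formed at 2 h was quantified against an HMC standard curve, and IC50 was fitted by nonlinear regression.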

For a further experiment, the target named is T3, hMGL cysteine residues (Homo sapiens, UniProt Q99685).
T3 sequence (Q99685 1-303): T1 sequence (Q99685 1-303)
Nature of the experiment: MALDI-TOF MS of tryptic digest of NAM-treated hMGL. The note with it: for Relative Alkylation of Cys39: percent alkylation of Cys39 relative to Cys208. The method in brief: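 Purified His-tagged hMGL (3 μM) was incubated 1 hr at room temperature in 10 mM Tris-HCl pH 8.0 with test compound at set molar ratios. It was desalted into 50 mM ammonium bicarbonate with 0.02% CYMAL, pH 8.0, then trypsin-digested overnight, either directly or after DTT (17 mM, 30 min) and iodoacetamide (55 mM, 1 hr, dark). Digests were analysed by MALDI-TOF MS with CHCA matrix.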

A further experiment concerns recombinant MGL. Conditions: read-out: IC50, recombinant MGL; time-dependent; ref Alexander and Cravatt, 2006; cited from earlier work.
Where [2] appears, read: inhibitor:hMGL molar ratio 3.3:1.
The mark [3] stands for this setting: inhibitor:hMGL molar ratio 8.3:1.

These results are taken from PMC3972761 (Chemistry & biology, 2008).

Marks after values point to notes of the source that are not given here.

For `CN(C)C(=O)n1nnc(Cc2ccc(-c3ccccc3)cc2)n1` [AM6701, 5-((biphenyl-4-yl)methyl)-N,N-dimethyl-2H-tetrazole-2-carboxamide], the figures for the “hMGL Inhibition (%) 10 min” value on purified hMGL (inhibitor:hMGL molar ratio 1:1), at purified hMGL (setting [2]) and at purified hMGL (setting [3]) were 72%, 85% and 91%, respectively.

As for `CN(C)C(=O)n1nnnc1Cc1ccc(-c2ccccc2)cc1` [AM6702, 5-((biphenyl-4-yl)methyl)-N,N-dimethyl-1H-tetrazole-1-carboxamide], in experiment [1], the “hMGL inhibition potency (in words)” value is “nM range”.

As to `CCCCC/C=C\C/C=C\C/C=C\C/C=C\CCCCN1C(=O)C=CC1=O` [NAM, N-arachidonylmaleimide], the “Relative Alkylation of Cys208” value was 0% on hMGL cysteine residues (NAM:hMGL ratio 8.3:1) and 0% ^(a) at hMGL cysteine residues (NAM:hMGL ratio 33:1, relative to Cys39/Cys208 pair). The “Relative Alkylation of Cys39” value is given as 0% at hMGL cysteine residues (NAM:hMGL ratio 8.3:1) and 100% ^(a) on hMGL cysteine residues (NAM:hMGL ratio 33:1). In addition, the “hMGL Inhibition (%) 10 min” value at purified hMGL (inhibitor:hMGL molar ratio 1:1) worked out at 51%; on purified hMGL (setting [2]), 80%; on purified hMGL (setting [3]), 82%; at purified hMGL (inhibitor:hMGL molar ratio 33:1), 84%. At purified hMGL (molar ratio not stated at the place), the “hMGL inhibition achieved with partial alkylation of Cys215 and/or Cys249” value was ~ 80%. Moreover, the “hMGL inhibition potency (in words)” value in experiment [1] is “markedly less potent”. Also, the “extent of hMGL inhibition at large molar excesses” value in experiment [1] (large molar NAM excesses (Figure 1C)) is reported as “completely”.

In general, IC50 refers to the midpoint of a concentration-inhibition curve. In the case of LY2183240, the IC50 in the experiment on recombinant MGL is roughly 5.3 nM.
